Assay results taken from ChEMBL document CHEMBL1158795 (J Nat Prod, 2005).
Activity calls are given as the source filed them. The rule behind the calls is not given here.

Experiments:
[1] = molecular target: Aryl hydrocarbon receptor nuclear translocator (Homo sapiens) (UniProt P27540); assay: Inhibition of hypoxia-induced HIF1beta activation in human T47D cells at 10 uM after 4 hrs by Western blotting; assay type: cell-based
How it was run: (§1)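 T47D cells exposed to compound 30 min, then hypoxia (1% O2/94% N2/5% CO2) 4 h. Nuclear extracts prepared; HIF-1α probed by Western blot with monoclonal antibody, membrane stripped and reprobed for HIF-1β with monoclonal anti-HIF-1β antibody.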

T47D [2] = assay: Inhibition of hypoxia-induced secreted VEGF expression in human T47D cells at 0.3 uM after 16 by ELISA; assay type: functional, cell-based
How it was run: (§2)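 T47D cells given compound before hypoxia (1% O2, 16 h). Secreted VEGF protein in conditioned media measured by modified human VEGF ELISA and compared with normoxic control level.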

[3] = molecular target: Aryl hydrocarbon receptor nuclear translocator (Homo sapiens) (UniProt P27540); assay: Inhibition of hypoxia-induced HIF1beta activation in human T47D cells at 0.3 uM after 4 hrs by Western blotting; assay type: cell-based; how it was run: as §1
T47D [4] = assay: Inhibition of hypoxia-induced secreted VEGF expression in human T47D cells at 1 uM after 16 by ELISA; assay type: functional, cell-based; how it was run: as §2
[5] = molecular target: T1, Hypoxia inducible factors; HIF-1-alpha, HIF-2-alpha (Homo sapiens, UniProt Q16665+Q99814); assay: Inhibition of hypoxia-induced HIF1 activation in human T47D cells upto 30 uM after 16 hrs by luciferase reporter gene assay; assay type: cell-based
How it was run: (§3)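 T47D cells transiently co-transfected with pTK-HRE3-luc and pRL-TK control, preincubated with compounds 30 min at 37 °C, then hypoxia (1% O2/94% N2/5% CO2) 16 h. Firefly luciferase activity normalized to Renilla, expressed as % inhibition versus induced control. Representative experiment, quadruplicate.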

[6] = molecular target: T1, Hypoxia inducible factors; HIF-1-alpha, HIF-2-alpha; assay: Inhibition of hypoxia-induced HIF1 activation in human T47D cells upto 10 uM by luciferase reporter gene assay; assay type: cell-based; how it was run: as §3
T47D [7] = assay: Inhibition of hypoxia-induced secreted VEGF expression in human T47D cells at 10 uM after 16 by ELISA relative to normoxic control; assay type: functional; how it was run: as §2
[8] = molecular target: T1, Hypoxia inducible factors; HIF-1-alpha, HIF-2-alpha; assay: Inhibition of hypoxia-induced HIF1 activation in human HeLa cells by luciferase reporter gene assay; assay type: cell-based
[9] = Inhibition of luciferase expression in TNT T7 coupled reticulocyte lysate system at 10 uM; assay type: functional
How it was run: (§4)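 Cell-free luciferase expression from Luciferase T7 Control DNA using TNT T7 coupled reticulocyte lysate transcription/translation. Compounds present during reaction; luciferase activity expressed as percentage of untreated control.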

T47D [10] = assay: Inhibition of hypoxia-induced VEGF expression in human T47D cells at 10 uM after 16 hrs by ELISA; assay type: cell-based
How it was run: (§5)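 T47D cells given compound for 30 min before hypoxia (1% O2) for 16 h. VEGF protein in cell lysates measured by ELISA, normalized to cellular protein. Representative experiment in triplicate; significance p < 0.05 versus untreated control.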

T47D [11] = assay: Inhibition of VEGF protein expression in human T47D cells at 0.3 uM; assay type: functional
How it was run: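 T47D breast carcinoma cells in DMEM/F12 with 10% FBS, 37 °C. Compound added 30 min before hypoxia (1% O2/94% N2/5% CO2, 16 h). Cell lysate VEGF measured by ELISA and normalised to cellular protein. Secreted VEGF in conditioned medium measured by modified ELISA. Compared with untreated control; one representative experiment in triplicate; significance p < 0.05.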

[12] = Inhibition of luciferase expression in TNT T7 coupled reticulocyte lysate system at 0.3 uM; assay type: functional; how it was run: as §4
T47D [13] = assay: Inhibition of hypoxia-induced VEGF expression in human T47D cells at 0.3 uM after 16 hrs by ELISA; assay type: cell-based; how it was run: as §5
T47D [14] = assay: Inhibition of hypoxia-induced VEGF expression in human T47D cells at 3 uM after 16 hrs by ELISA; assay type: cell-based; how it was run: as §5
T47D [15] = assay: Inhibition of hypoxia-induced secreted VEGF expression in human T47D cells at 3 uM after 16 by ELISA relative to normoxic control; assay type: functional; how it was run: as §2
[16] = molecular target: T1, Hypoxia inducible factors; HIF-1-alpha, HIF-2-alpha; assay: Inhibition of hypoxia-induced HIF1 activation in human T47D cells after 16 hrs by luciferase reporter gene assay; assay type: cell-based
T47D [17] = assay: Inhibition of hypoxia-induced VEGF expression in human T47D cells at 1 uM after 16 hrs by ELISA; assay type: cell-based; how it was run: as §5

Chain of Aryl hydrocarbon receptor nuclear translocator (Homo sapiens) (P27540 whole entry): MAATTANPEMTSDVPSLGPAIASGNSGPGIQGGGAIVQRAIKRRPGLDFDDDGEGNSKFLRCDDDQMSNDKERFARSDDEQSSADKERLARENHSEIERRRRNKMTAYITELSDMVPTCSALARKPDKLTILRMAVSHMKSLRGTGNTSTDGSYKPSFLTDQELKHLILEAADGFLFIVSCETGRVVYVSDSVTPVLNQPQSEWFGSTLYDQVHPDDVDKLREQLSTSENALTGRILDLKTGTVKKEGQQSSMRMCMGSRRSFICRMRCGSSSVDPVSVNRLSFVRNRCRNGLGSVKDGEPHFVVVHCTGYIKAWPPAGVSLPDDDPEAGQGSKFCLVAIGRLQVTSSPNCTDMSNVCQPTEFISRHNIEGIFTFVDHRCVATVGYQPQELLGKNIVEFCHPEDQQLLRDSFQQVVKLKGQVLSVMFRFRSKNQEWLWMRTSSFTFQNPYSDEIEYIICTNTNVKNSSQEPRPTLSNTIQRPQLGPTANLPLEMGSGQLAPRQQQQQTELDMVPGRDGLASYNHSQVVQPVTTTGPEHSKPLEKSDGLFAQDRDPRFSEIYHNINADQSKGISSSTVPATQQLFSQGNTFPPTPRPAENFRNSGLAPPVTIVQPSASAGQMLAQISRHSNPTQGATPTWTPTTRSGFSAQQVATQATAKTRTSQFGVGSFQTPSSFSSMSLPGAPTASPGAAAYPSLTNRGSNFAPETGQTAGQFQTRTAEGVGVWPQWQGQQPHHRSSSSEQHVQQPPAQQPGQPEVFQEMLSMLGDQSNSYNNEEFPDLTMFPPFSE

| SMILES | Activity [1] | Activity (T47D [2]) | Activity [3] | Activity (T47D [4]) | Activity [5] | Activity [6] | inhibition at 10 µM (T47D [7]) | IC50 [8] | Activity [9] | Activity (T47D [10]) | Activity (T47D [11]) | Activity [12] | inhibition (T47D [13]) | Activity (T47D [14]) | inhibition at 3 µM (T47D [15]) | IC50 [16] | inhibition (T47D [17]) |
| --- | --- | --- | --- | --- | --- | --- | --- | --- | --- | --- | --- | --- | --- | --- | --- | --- | --- |
| CC[C@H]1CN2CCc3cc(OC)c(OC)cc3[C@@H]2C[C@@H]1C[C@@H]1NCCc2cc(O)c(O)cc21 | inactive | inactive | inactive | Active | inactive | inactive |  |  |  |  |  |  |  |  |  |  |  |
| C[C@@H]1C[C@@H]([C@H](O)CC2CC(=O)NC(=O)C2)C(=O)[C@@H](C)C1 [CYCLOHEXIMIDE] | inactive | inactive | inactive |  |  |  | 43% | 36 nM | Active | Active |  |  |  |  |  |  |  |
| CC[C@H]1CN2CCc3cc(OC)c(OC)cc3[C@@H]2C[C@@H]1C[C@H]1NCCc2cc(OC)c(OC)cc21 [EMETINE] | inactive | Active | inactive |  |  |  |  |  | Active |  | 58.8 pg/mL | inactive | 69% |  |  |  |  |
| CC[C@H]1CN2CCc3cc(OC)c(OC)cc3[C@@H]2C[C@@H]1C[C@@H]1NCCc2cc(O)c(OC)cc21 [ISOCEPHAELINE] | inactive | inactive | inactive |  |  |  |  |  |  |  |  |  |  | Active | 69% | 1100 nM |  |
| CC[C@H]1CN2CCc3cc(O)c(OC)cc3[C@@H]2C[C@@H]1C[C@@]1(O)NCCc2cc(O)c(OC)cc21 [KLUGINE] | inactive | inactive | inactive | Active |  |  |  |  | Active |  |  | inactive |  |  |  | 200 nM | 56% |
